{"data": "Assay results of several laboratories", "observed": "binding", "PIKFYVE": "1-phosphatidylinositol 3-phosphate 5-kinase (PIKFYVE, Homo sapiens, UniProt Q9Y2I7)", "NAD-dependent histone deacetylase SIR2": "NAD-dependent histone deacetylase SIR2 (Saccharomyces cerevisiae S288c, UniProt P06700)", "mnmE": "mnmE (Escherichia coli, UniProt P25522)", "UCK2": "Uridine-cytidine kinase 2 (UCK2, Homo sapiens, UniProt Q9BZX2)", "PIK3CB": "Phosphatidylinositol 4,5-bisphosphate 3-kinase catalytic subunit beta isoform (PIK3CB, Homo sapiens, UniProt P42338)"}
{"Compound": "COc1cc(Nc2ncc3c(n2)-c2ccc(Cl)cc2C(c2c(F)cccc2OC)=NC3)ccc1C(=O)O", "target": "Interleukin-1 receptor-associated kinase 3 (IRAK3, Homo sapiens, UniProt Q9Y616)", "setting": "lysate", "Kd": "2200 nM"}
{"Compound": "CCCOc1ccc2[nH]c(C)c(/C=C/C(=O)c3ccncc3)c2c1", "target": "PIKFYVE", "method": "competition with immobilised ligand", "Kd": "6.5 nM"}
{"Compound": "Nc1ncnc2c1ncn2[C@@H]1O[C@H](COP(=O)(O)OP(=O)(O)OC[C@H]2OC(O)[C@H](O)[C@@H]2O)[C@@H](O)[C@H]1O (stereo partly drawn)", "target": "NAD-dependent histone deacetylase SIR2", "method": "SPR", "Kd": "2950 nM"}
{"Compound": "COc1ccc2[nH]c(C)c(/C=C/C(=O)c3ccncc3)c2c1", "target": "PIKFYVE", "method": "competition with immobilised ligand", "Kd": "6.9 nM"}
{"Compound": "Nc1nc(=O)c2c([nH]1)NC[C@@H](CNc1ccc(C(=O)N[C@@H](CCC(=O)O)C(=O)O)cc1)N2C=O", "target": "mnmE", "method": "ITC", "pH": "pH 7.5", "Kd": "200 nM"}
{"Compound": "[N-]=[N+]=N[C@@H]1[C@H](O)[C@@H](CO)O[C@H]1n1ccc(N)nc1=O", "target": "UCK2", "method": "fluorescence", "Kd": "17.8 nM"}
{"Compound": "Cc1cc2nc3c(=O)[nH]c(=O)nc-3n(C[C@H](O)[C@H](O)[C@H](O)COP(=O)(O)OP(=O)(O)OC[C@H]3O[C@@H](n4cnc5c(N)ncnc54)[C@H](O)[C@@H]3O)c2cc1C", "target": "Ubiquitin-associated protein 2 (Homo sapiens, UniProt Q5T6F2)", "setting": "lysate", "Kd": "45 nM"}
{"Compound": "Nc1nc2c(c(=O)[nH]1)N1CN(c3ccc(C(=O)N[C@@H](CCC(=O)O)C(=O)O)cc3)C[C@H]1CN2", "target": "mnmE", "method": "ITC", "Kd": "~1000 nM"}
{"Compound": "CCC(=O)N1CCC(C(=O)NCC(=O)N2CCN(c3nc(-c4cnc(N)nc4C(F)F)nc(N4CCOCC4)n3)CC2)CC1", "target": "PIK3CB", "Kd": "0.71 nM"}
{"Compound": "NC(=O)c1ccc[n+]([C@@H]2O[C@H](COP(=O)([O-])OP(=O)(O)OC[C@H]3O[C@@H](n4cnc5c(N)ncnc54)[C@H](O)[C@@H]3O)[C@@H](O)[C@H]2O)c1", "target": "NAD-dependent histone deacetylase SIR2", "method": "SPR", "Kd": "575 nM"}
{"Compound": "Nc1ccn([C@@H]2O[C@H](CO)[C@@H](O)[C@H]2O)c(=O)n1", "target": "UCK2", "method": "fluorescence", "Kd": "3.7 nM"}
{"Compound": "Cc1ncsc1-c1ccc([C@H](C)NC(=O)[C@@H]2C[C@@H](O)CN2C(=O)[C@@H](NC(=O)CCCCCC(=O)N2CCC3(CC2)CCN(c2cncc(Nc4ncc(Cl)c(-c5cccc(-c6ccccc6)c5)n4)c2)C3=O)C(C)(C)C)cc1", "target": "Phosphatidylinositol 5-phosphate 4-kinase type-2 beta (PIP4K2B, Homo sapiens, UniProt P78356)", "Kd": "> 10000 nM"}
{"Compound": "C=CC(=O)N1CCC(C(=O)NCC(=O)N2CCN(c3nc(-c4cnc(N)nc4C(F)F)nc(N4CCOCC4)n3)CC2)CC1", "target": "PIK3CB", "Kd": "0.85 nM"}
{"Compound": "COC(=O)[C@@H](N)CCCCN", "target": "LRP1 (Homo sapiens, UniProt Q07954)", "method": "fluorescence", "pH": "pH 7.4", "Kd": "370000 nM"}
{"Compound": "O=C(O)c1cccc(Nc2cc(N3CCCCCC3)c3noc4c3c2C(=O)c2ccccc2-4)c1", "target": "Urokinase plasminogen activator surface receptor (Homo sapiens, UniProt Q03405)", "Kd": "190 nM"}
